Results on 21 compounds are retold here after PubChem BioAssay.

Activity calls are given as the source filed them. Unless noted, no stated cut-off is given here; in the data, active means inhibition above about 31%; inactive means the rest.

A short description of experiment [1]: HUVEC growth inhibition – cell-based, human, primary screen (AID 575;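 active means viability at or below 30% in both replicate assays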;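 further: 100% = median of untreated cell wells with 0.1% DMSO on each plate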). As to conditions: HUVEC proliferation, CellTiter-Glo luminescence, 72 h; at 10 µM; stronger effect = lower value. In a few lines: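 Assay system: Primary human umbilical vein endothelial cells | Quantity: 1250 cells per well | Medium: Supplemented EBM, 2% fetal bovine serum | Detection: CellTiter-Glo luminescence measuring cellular ATP | Read-out: % viability vs DMSO wells | Plate: Collagen-coated 384-well format | Times: 72 h exposure, 37 °C, 5% CO2, 30 min RT equilibration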
Background: In ATP-based viability assays light output follows the ATP content of the culture.

A short description of experiment [2]: H69AR cell proliferation blockers – human, duplicate replicates, primary screen (AID 580;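 active means viability at or under a set limit in both replicates, limit being median viability minus 3 SD, cut at about 48% in these data, passing the limit was not always enough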;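 further: 100% = mean luminescence of untreated wells and 0% = no signal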). As to conditions: H69AR lung tumor cells viability, ATP luminescence, 72 h; at 10 µM; stronger effect = lower value.
Experiment [3] in a line: MRP1 drug-resistance reversers in H69AR cells – cell-based, doxorubicin co-treatment, pilot screen (AID 601;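 active means viability loss from added drug above about 55%, and viability with drug at most 40%, in both replicates, limit read from the data, passing the limit was not always enough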). As to conditions: CellTiter-Glo, 72 h, at 10 µM; for differential viability (reversal): stronger effect = higher value.
A short description of experiment [4]: yeast transport mutant growth inhibition pilot in 384-well plates, post-Golgi transport modulator project (AID 636). Particulars: absorbance 615 nm, about 18 h, stronger effect = higher value.
Experiment [5] in a line: growth suppression of yeast trafficking mutant, preliminary HTS, modulators of trafficking downstream of Golgi apparatus project, 1536-format plate, OD 615 nm (AID 637; in the data active means inhibition above about 30%). As to conditions: yeast transport mutant growth, absorbance 615 nm, 18 h; stronger effect = higher value.
Where [6] appears, read: H69AR cells + 2 uM doxorubicin, measured here: viability with 2 uM doxorubicin, stronger effect = lower value.
Setting [7] is: H69AR cells, compound alone cytotoxicity.

Take `Cc1nc(C)c(C(=O)C2=C(O)C(=O)N(CCN3CCOCC3)C2c2ccco2)s1` (configuration not stated): the viability (usually a read-out of living cells in per cent, often relative to untreated cells) in experiment [1] is 109% (inactive); in experiment [2], 86.3% (inactive); in experiment [3] (setting [6]), 89.7%; in experiment [3] (setting [7]) it was 86.3%. For the same compound, in experiment [3] (H69AR cells + 2 uM doxorubicin), the differential viability (reversal) was -3.34% (inactive). Further, the inhibition (as a rule, the relative decrease from the control value, in per cent) in experiment [4] was -4.8% (inactive); in experiment [5], 3.02% (inactive).

For the compound `COc1ccc(N(CC(=O)Nc2ccc(F)c(Cl)c2)S(=O)(=O)c2c(C)noc2C)cc1`, the viability in experiment [1] is 93.8% (inactive); in experiment [2] it was 81.5% (inactive); in experiment [3] (setting [6]), 89.3%; in experiment [3] (setting [7]) it was 81.5%. Further, the differential viability (reversal) in experiment [3] (H69AR cells + 2 uM doxorubicin) is -7.84% (inactive). Also, the inhibition in experiment [4] is -1.07% (inactive); in experiment [5] it was -6.83% (inactive).

`Cc1cc(NC(=O)c2ccc3nc(-c4ccccc4)c(-c4ccccc4)nc3c2)no1`: the viability is 23.6% (active) in experiment [1], 13.4% (active) in experiment [2], 14.8% in experiment [3] (setting [6]) and 13.4% in experiment [3] (setting [7]). In addition, in experiment [3] (H69AR cells + 2 uM doxorubicin), the differential viability (reversal) is -1.37% (inactive). Besides, the figures for the inhibition in experiment [4] and in experiment [5] were -1.05% (inactive) and 0.79% (inactive), respectively.

For the compound `CCOC(=O)C1CCCN(C(=O)c2cccs2)C1` (configuration not stated), the viability in experiment [1] is 96.7% (inactive); in experiment [2] it was 98.3% (inactive); in experiment [3] (setting [6]), 82.9%; in experiment [3] (setting [7]) it was 98.3%. In addition, in experiment [3] (H69AR cells + 2 uM doxorubicin), the differential viability (reversal) was 15.4% (inactive). Further, the inhibition in experiment [4] was -6.18% (inactive); in experiment [5] it was 0.48% (inactive).

Turning to `Nc1nnc(Cc2ccc(Cl)cc2)s1`, the viability is 115% (inactive) in experiment [1], 102% (inactive) in experiment [2], 86.3% in experiment [3] (setting [6]) and 102% in experiment [3] (setting [7]). For the same compound, the differential viability (reversal) in experiment [3] (H69AR cells + 2 uM doxorubicin) is 15.6% (inactive). The inhibition is -6.18% (inactive) in experiment [4] and 3.49% (inactive) in experiment [5].

As for `COc1ccccc1-c1c(C)nn2c(C)c(C(C)=O)cnc12`, the viability in experiment [1] was 111% (inactive); in experiment [2] it was 94.3% (inactive); in experiment [3] (setting [6]), 84%; in experiment [3] (setting [7]) it was 94.3%. Also, the differential viability (reversal) in experiment [3] (H69AR cells + 2 uM doxorubicin) is 10.3% (inactive). For the same compound, the inhibition in experiment [4] was -6.1% (inactive); in experiment [5], 1.27% (inactive).

With `CCOC(=O)N1CCC(N(C(=O)Nc2ccc(Cl)c(Cl)c2)C(C)CC)CC1` (configuration not stated), the viability in experiment [1] is 79.3% (inactive); in experiment [2] it was 97.7% (inactive); in experiment [3] (setting [6]), 93.4%; in experiment [3] (setting [7]), 97.7%. In addition, the differential viability (reversal) in experiment [3] (H69AR cells + 2 uM doxorubicin) was 4.27% (inactive). The figures for the inhibition in experiment [4] and in experiment [5] were -2.63% (inactive) and 0.79% (inactive), respectively.

With `C=CCn1c(SCc2cc(=O)n3ccsc3n2)nnc1C1CCCCC1`, the viability in experiment [1] is 93.1% (inactive); in experiment [2], 96.7% (inactive); in experiment [3] (setting [6]) it was 79.1%; in experiment [3] (setting [7]) it was 96.7%. Also, the differential viability (reversal) in experiment [3] (H69AR cells + 2 uM doxorubicin) is 17.5% (inactive). Also, the inhibition in experiment [4] was -5.19% (inactive); in experiment [5], -0.16% (inactive).

Consider `CC(=O)c1cc(-c2ccccc2)n(CC(=O)N2CCC(N3CCCCC3)CC2)c1C`, for which the viability in experiment [1] was 85.3% (inactive); in experiment [2], 82.7% (inactive); in experiment [3] (setting [6]) it was 85.1%; in experiment [3] (setting [7]) it was 82.7%. The differential viability (reversal) in experiment [3] (H69AR cells + 2 uM doxorubicin) was -2.33% (inactive). Besides, the inhibition in experiment [4] is -2.73% (inactive); in experiment [5], 0.63% (inactive).

On to `COc1ccc(Cc2nc3ccc(S(N)(=O)=O)cc3[nH]2)cc1OC`, for which the viability in experiment [1] is 106% (inactive); in experiment [2], 99.9% (inactive); in experiment [3] (setting [6]) it was 85.4%; in experiment [3] (setting [7]), 99.9%. Also, the differential viability (reversal) in experiment [3] (H69AR cells + 2 uM doxorubicin) was 14.6% (inactive). Besides, the inhibition was -2.86% (inactive) in experiment [4] and 0.63% (inactive) in experiment [5].

In the case of `Cc1ccc(NC(=O)c2ccccc2F)nc1`, the viability in experiment [1] is 68.1% (inactive); in experiment [2] it was 90.9% (inactive); in experiment [3] (setting [6]), 97.2%; in experiment [3] (setting [7]) it was 90.9%. Besides, the differential viability (reversal) in experiment [3] (H69AR cells + 2 uM doxorubicin) was -6.37% (inactive). For the same compound, the figures for the inhibition in experiment [4] and in experiment [5] were -4.93% (inactive) and 1.11% (inactive), respectively.

For `O=C(Nc1ccc(Cl)cc1)N1CCSCC1`, the viability in experiment [1] was 97.6% (inactive); in experiment [2], 107% (inactive); in experiment [3] (setting [6]), 89.6%; in experiment [3] (setting [7]), 107%. Further, the differential viability (reversal) in experiment [3] (H69AR cells + 2 uM doxorubicin) was 17% (inactive). The inhibition is -1.45% (inactive) in experiment [4] and -0.16% (inactive) in experiment [5].

Regarding `CC1CCCCN1CCNS(=O)(=O)c1ccc2c(c1)oc(=O)n2C` (configuration not stated), the viability is 87% (inactive) in experiment [1], 108% (inactive) in experiment [2], 99.9% in experiment [3] (setting [6]) and 108% in experiment [3] (setting [7]). Further, the differential viability (reversal) in experiment [3] (H69AR cells + 2 uM doxorubicin) is 7.79% (inactive). Besides, the figures for the inhibition in experiment [4] and in experiment [5] were -6.13% (inactive) and -1.11% (inactive), respectively.

Turning to `CCn1c(Cc2ccccc2)nnc1SCC(=O)Nc1nc2ccccc2s1`, the viability in experiment [1] was 87.9% (inactive); in experiment [2], 104% (inactive); in experiment [3] (setting [6]), 99.9%; in experiment [3] (setting [7]) it was 104%. Also, the differential viability (reversal) in experiment [3] (H69AR cells + 2 uM doxorubicin) is 4.48% (inactive). Further, the inhibition is -3.03% (inactive) in experiment [4] and 6.51% (inactive) in experiment [5].

For `COC(=O)Cc1c(C)nc2nc(-c3ccccc3)[nH]n2c1=O`, the viability in experiment [1] is 90.8% (inactive); in experiment [2], 102% (inactive); in experiment [3] (setting [6]), 106%; in experiment [3] (setting [7]), 102%. In addition, the differential viability (reversal) in experiment [3] (H69AR cells + 2 uM doxorubicin) is -4.13% (inactive). Further, the inhibition in experiment [4] is 0.53% (inactive); in experiment [5], -5.56% (inactive).

With `CCOC(=O)CC(C#N)c1cn(C)c2ccccc12` (configuration not stated), the viability is 86.6% (inactive) in experiment [1], 88% (inactive) in experiment [2], 92.2% in experiment [3] (setting [6]) and 88% in experiment [3] (setting [7]). In experiment [3] (H69AR cells + 2 uM doxorubicin), the differential viability (reversal) was -4.15% (inactive). The values for the inhibition in experiment [4] and in experiment [5] were -6.58% (inactive) and -4.6% (inactive), respectively.

Regarding `Cc1nn(C)c(C)c1NC(=O)CCSc1nc(-c2ccco2)cc(C(F)(F)F)n1`, the viability in experiment [1] is 93% (inactive); in experiment [2], 98.8% (inactive); in experiment [3] (setting [6]), 95%; in experiment [3] (setting [7]), 98.8%. For the same compound, the differential viability (reversal) in experiment [3] (H69AR cells + 2 uM doxorubicin) was 3.76% (inactive). Also, the inhibition in experiment [4] is -2.93% (inactive); in experiment [5] it was 4.44% (inactive).

As to `CC(C)(C)C1CCc2c(sc3c2C(=O)NC(c2ccco2)N3)C1` (configuration not stated), the viability in experiment [1] is 72.5% (inactive); in experiment [2], 88.5% (inactive); in experiment [3] (setting [6]), 98.9%; in experiment [3] (setting [7]) it was 88.5%. Further, in experiment [3] (H69AR cells + 2 uM doxorubicin), the differential viability (reversal) was -10.4% (inactive). Also, the figures for the inhibition in experiment [4] and in experiment [5] were 1.97% (inactive) and -0.16% (inactive), respectively.

In the case of `COC(=O)c1c(NC(=O)C2CC=CCC2C(=O)O)sc(C(N)=O)c1C` (configuration not stated), the viability in experiment [1] is 75.4% (inactive); in experiment [2], 98.2% (inactive); in experiment [3] (setting [6]), 94%; in experiment [3] (setting [7]), 98.2%. Also, the differential viability (reversal) in experiment [3] (H69AR cells + 2 uM doxorubicin) was 4.23% (inactive). Also, the figures for the inhibition in experiment [4] and in experiment [5] were -7.76% (inactive) and -6.03% (inactive), respectively.

As to `CCCOc1ccc(N2C(=O)CC(NCCCN3CCC(C(N)=O)CC3)C2=O)cc1` (configuration not stated), the viability in experiment [1] is 121% (inactive); in experiment [2] it was 88.6% (inactive); in experiment [3] (setting [6]) it was 91.9%; in experiment [3] (setting [7]), 88.6%. The differential viability (reversal) in experiment [3] (H69AR cells + 2 uM doxorubicin) was -3.32% (inactive). The inhibition in experiment [4] was -1.97% (inactive); in experiment [5], 1.27% (inactive).

As for `N#CCc1nc(CSc2nc3ccccc3s2)cs1`, the viability in experiment [1] was 99.1% (inactive); in experiment [2], 91.3% (inactive); in experiment [3] (setting [6]), 82.4%; in experiment [3] (setting [7]), 91.3%. In addition, the differential viability (reversal) in experiment [3] (H69AR cells + 2 uM doxorubicin) was 8.82% (inactive). For the same compound, the values for the inhibition in experiment [4] and in experiment [5] were -1.04% (inactive) and 3.02% (inactive), respectively.
